Reference: ChEMBL document CHEMBL1124191, “Design of rat renin inhibitory peptides” (J Med Chem, 1988)
*1 amine or outer side, *2 acyl side, *3 side chain or, on linkers, in order; H or OH if unused. Where a SMILES comes first, the peptide text is derived from it. [ ]: non-standard residue; d: D form. Ahppa(3S,4S) = O=C(C[C@H](O)[C@H](Cc1ccccc1)N[*:1])[*:2]; 1Nal = N[C@@H](Cc1cccc2ccccc12)C(=O)O; Sta = CC(C)C[C@H](N)[C@@H](O)CC(=O)O; Tle = CC(C)(C)[C@H](N)C(=O)O

Assays:
Renin [1] = target: T1, Renin (Homo sapiens, UniProt P00797); test: Compound was tested for its inhibitory activity against human plasma renin; assay type: cell-free
T1 sequence (P00797 whole entry): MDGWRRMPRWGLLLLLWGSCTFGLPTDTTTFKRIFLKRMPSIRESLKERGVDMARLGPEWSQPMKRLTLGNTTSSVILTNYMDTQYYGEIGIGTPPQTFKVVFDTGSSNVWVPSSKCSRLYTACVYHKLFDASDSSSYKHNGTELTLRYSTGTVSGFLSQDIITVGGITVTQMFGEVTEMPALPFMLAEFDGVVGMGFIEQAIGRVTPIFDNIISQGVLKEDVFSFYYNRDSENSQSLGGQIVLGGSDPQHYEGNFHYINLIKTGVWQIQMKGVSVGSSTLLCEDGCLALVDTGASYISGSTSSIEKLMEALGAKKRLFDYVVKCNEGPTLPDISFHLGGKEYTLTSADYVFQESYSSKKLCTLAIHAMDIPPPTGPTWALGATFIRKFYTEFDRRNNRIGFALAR

Rattus norvegicus [2] = test: Compound evaluated for decrease in mean arterial pressure at a minimal dose of 100 ug/kg in rats; assay type: functional, Artery
Renin [3] = target: T2, Renin (Rattus norvegicus, UniProt P08424); test: Inhibitory activity against rat plasma renin in vitro.; assay type: cell-free
T2 sequence (P08424 whole entry): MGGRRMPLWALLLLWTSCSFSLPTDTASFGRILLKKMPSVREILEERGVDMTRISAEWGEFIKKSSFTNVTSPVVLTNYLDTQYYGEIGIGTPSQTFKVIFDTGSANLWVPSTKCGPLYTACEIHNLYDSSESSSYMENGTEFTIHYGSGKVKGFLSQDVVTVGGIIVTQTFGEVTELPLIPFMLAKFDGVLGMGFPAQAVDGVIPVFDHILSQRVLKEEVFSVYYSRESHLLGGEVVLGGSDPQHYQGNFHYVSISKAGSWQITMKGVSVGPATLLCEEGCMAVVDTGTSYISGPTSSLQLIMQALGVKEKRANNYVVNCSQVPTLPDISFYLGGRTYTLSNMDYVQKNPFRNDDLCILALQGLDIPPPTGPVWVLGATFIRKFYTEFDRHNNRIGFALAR
Outline: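 Pooled EDTA rat plasma with added PMSF 5 mM, 8-hydroxyquinoline 3 mM and extra EDTA 5 mM, at pH 7.4, mixed with serial 1:10 peptide dilutions (Tris/DMSO), split, and incubated 1 h at 37 and 0 °C.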

Rattus norvegicus [4] = test: Compound evaluated for decrease in mean arterial pressure at a minimal dose of 3 ug/kg in rats; assay type: functional, Artery

SMILES | IC50 (Renin [3]) [nM] | also measured
CC(=O)N[C@@H](Cc1cnc[nH]1)C(=O)N1CCC[C@@H]1C(=O)N[C@@H](Cc1ccccc1)C(=O)N[C@@H](Cc1cnc[nH]1)C(=O)N[C@@H](CC1CCCCC1)[C@@H](O)CC(=O)N[C@@H](CC(C)C)C(=O)N[C@@H](Cc1ccccc1)C(N)=O |  | IC50 (Renin [1]): 0.5 nM
CC(=O)N[C@@H](Cc1cnc[nH]1)C(=O)N1CCC[C@@H]1C(=O)N[C@@H](Cc1ccccc1)C(=O)N[C@H](C(=O)N[C@@H](CC1CCCCC1)[C@@H](O)CC(=O)N[C@@H](CC(C)C)C(=O)N[C@@H](Cc1ccccc1)C(N)=O)C(C)C |  | IC50 (Renin [1]): 15 nM
CC(=O)N[C@@H](Cc1cnc[nH]1)C(=O)N1CCC[C@@H]1C(=O)N[C@@H](Cc1ccccc1)C(=O)N[C@H](C(=O)N[C@@H](CC(C)C)[C@@H](O)CC(=O)N[C@@H](CC(C)C)C(=O)N[C@@H](Cc1ccccc1)C(N)=O)C(C)C |  | IC50 (Renin [1]): 3.2 nM
CC(=O)N[C@@H](Cc1c[nH]cn1)C(=O)N1CCC[C@H]1C(=O)N[C@@H](Cc1ccccc1)C(=O)N[C@@H](Cc1c[nH]cn1)C(=O)N[C@@H](CC(C)C)[C@@H](O)CC(=O)N[C@@H](CC(C)C)C(=O)N[C@@H](Cc1ccccc1)C(N)=O |  | Decrease (Rattus norvegicus [2]): 13.2%
CC(=O)N[C@@H](Cc1cnc[nH]1)C(=O)N1CCC[C@H]1C(=O)N[C@@H](Cc1c[nH]c2ccccc12)C(=O)N[C@@H](Cc1cnc[nH]1)C(=O)N[C@@H](CC(C)C)[C@@H](O)CC(=O)N[C@@H](CC(C)C)C(=O)N[C@@H](Cc1ccccc1)C(N)=O (Ac-HPWH[Sta]LF-NH2) | 240 | 
CC(=O)N[C@@H](Cc1cnc[nH]1)C(=O)N1CCC[C@H]1C(=O)N[C@@H](Cc1ccccc1)C(=O)N[C@@H](CC(C)C)C(=O)N[C@@H](CC(C)C)[C@@H](O)CC(=O)N[C@@H](CC(C)C)C(=O)N[C@@H](Cc1ccccc1)C(N)=O | 310 | 
CC(=O)N[C@@H](Cc1cnc[nH]1)C(=O)N1CCC[C@H]1C(=O)N[C@@H](Cc1ccccc1)C(=O)N[C@@H](Cc1cnc[nH]1)C(=O)N[C@@H](CC(C)C)[C@@H](O)CC(=O)N[C@@H](CC(C)C)C(=O)N[C@@H](Cc1ccccc1)C(N)=O | 210 | 
CC(=O)N[C@@H](Cc1cnc[nH]1)C(=O)N1CCC[C@@H]1C(=O)N[C@@H](Cc1ccccc1)C(=O)N[C@@H](Cc1cnc[nH]1)C(=O)N[C@@H](CC(C)C)[C@@H](O)CC(=O)N[C@@H](CC(C)C)C(=O)N[C@@H](Cc1ccccc1)C(N)=O |  | IC50 (Renin [1]): 14 nM
CC[C@H](C)[C@H](NC(=O)[C@H](Cc1ccccc1)NC(=O)[C@@H]1CCCN1C(=O)[C@H](Cc1cnc[nH]1)NC(C)=O)C(=O)N[C@@H](Cc1ccccc1)[C@@H](O)CC(=O)N[C@@H](CC(C)C)C(=O)N[C@@H](Cc1ccccc1)C(N)=O (Ac-HPFI[Ahppa(3S,4S)]LF-NH2) | 1270 | 
CC(=O)N[C@@H](Cc1c[nH]cn1)C(=O)N1CCC[C@H]1C(=O)N[C@@H](Cc1cccc2ccccc12)C(=O)N[C@@H](Cc1c[nH]cn1)C(=O)N[C@@H](CC(C)C)[C@@H](O)CC(=O)N[C@@H](CC(C)C)C(=O)N[C@@H](Cc1ccccc1)C(N)=O (Ac-HP[1Nal]H[Sta]LF-NH2) | 220 | 
CC(C)C[C@H](NC(=O)[C@H](Cc1c[nH]cn1)NC(=O)[C@H](Cc1ccccc1)NC(=O)[C@@H]1CCCN1C(=O)[C@H](Cc1c[nH]cn1)NC(=O)[C@@H]1CCCN1)[C@@H](O)CC(=O)N[C@H](C(=O)N[C@H](C(N)=O)[C@@H](C)O)[C@@H](C)O (H-PHPFH[Sta]TT-NH2) | 105000 | 
CC(C)C[C@H](NC(=O)[C@H](Cc1cnc[nH]1)NC(=O)[C@H](Cc1ccccc1)NC(=O)[C@@H]1CCCN1C(=O)[C@H](Cc1cnc[nH]1)NC(=O)[C@@H]1CCCN1)[C@@H](O)CC(=O)N[C@@H](Cc1ccc(O)cc1)C(=O)N[C@@H](Cc1ccc(O)cc1)C(=O)N[C@@H](CCCCN)C(N)=O (H-PHPFH[Sta]YYK-NH2) | 35000 | 
CC(=O)N[C@@H](Cc1cnc[nH]1)C(=O)N1CCC[C@H]1C(=O)N[C@@H](Cc1ccccc1)C(=O)N[C@@H](Cc1cnc[nH]1)C(=O)N[C@@H](CC(C)C)[C@@H](O)CC(=O)N[C@H](C(=O)N[C@@H](Cc1ccccc1)C(N)=O)C(C)(C)C (Ac-HPFH[Sta][Tle]F-NH2) | 1900 | 
CC(=O)N[C@@H](Cc1ccccc1)C(=O)N1CCC[C@H]1C(=O)N[C@@H](Cc1ccccc1)C(=O)N[C@H](C(=O)N[C@@H](CC(C)C)[C@@H](O)CC(=O)N[C@@H](CC(C)C)C(=O)N[C@@H](Cc1ccccc1)C(N)=O)C(C)C (Ac-FPFV[Sta]LF-NH2) | 42 | 
CC(=O)N[C@@H](Cc1c[nH]cn1)C(=O)N1CCC[C@H]1C(=O)N[C@@H](CC(C)C)C(=O)N[C@@H](Cc1c[nH]cn1)C(=O)N[C@@H](CC(C)C)[C@@H](O)CC(=O)N[C@@H](CC(C)C)C(=O)N[C@@H](Cc1ccccc1)C(N)=O | 9100 | 
CC(=O)N[C@@H](Cc1cnc[nH]1)C(=O)N1CCC[C@H]1C(=O)N[C@@H](Cc1ccccc1)C(=O)N[C@H](C(=O)N[C@@H](CC1CCCCC1)[C@@H](O)CC(=O)N[C@@H](CC(C)C)C(=O)N[C@@H](Cc1ccccc1)C(N)=O)C(C)C | 33 | 
CC(=O)N[C@@H](Cc1cnc[nH]1)C(=O)N1CCC[C@H]1C(=O)N[C@@H](Cc1ccccc1)C(=O)N[C@@H](Cc1cnc[nH]1)C(=O)N[C@@H](CC1CCCCC1)[C@@H](O)CC(=O)N[C@@H](CC(C)C)C(=O)N[C@@H](Cc1ccccc1)C(N)=O | 50 | 
CC(=O)N[C@@H](Cc1c[nH]cn1)C(=O)N1CCC[C@H]1C(=O)N[C@@H](Cc1ccccc1)C(=O)N[C@H](C(=O)N[C@@H](CC(C)C)[C@@H](O)CC(=O)N[C@@H](CC(C)C)C(=O)N[C@@H](Cc1ccccc1)C(N)=O)C(C)C |  | Decrease (Rattus norvegicus [4]): 4.9%
CC(C)C[C@H](NC(=O)C[C@H](O)[C@H](CC(C)C)NC(=O)[C@H](Cc1c[nH]cn1)NC(=O)[C@H](Cc1ccccc1)NC(=O)[C@@H]1CCCN1C(=O)[C@H](Cc1c[nH]cn1)NC(=O)[C@@H]1CCCN1)C(=O)N[C@@H](Cc1ccc(O)cc1)C(=O)N[C@@H](Cc1ccc(O)cc1)C(N)=O (H-PHPFH[Sta]LYY-NH2) | 775 | 
